Measured values published in ChEMBL document CHEMBL4368875, “Towards identifying potent new hits for glioblastoma” (Medchemcomm, 2018).

Experiments:
U-251 = assay: Antiproliferative activity against human U251MG cells after 72 hrs by sulforhodamine B assay; format: functional, cell-based; settings: U-251, 72 h
Summary of the method: (§1)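 Established GBM lines grown under conditions similar to the short-term cultures (Hams F10, 10% foetal calf serum, 37 °C, no CO₂). Seeded at 3000 cells per well and grown 48 h to exponential phase. Exposed 72 h to serial dilutions from DMSO stocks. Fixed in 10% TCA, stained with 0.4% SRB in 1% acetic acid, dye dissolved in 10mM Tris, absorbance 560nm. EC50 by non-linear variable-slope fit.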

[1] = Antiproliferative activity against human IN1528 cells after 72 hrs by sulforhodamine B assay; format: functional, cell-based; settings: IN1528, 72 h
Summary of the method: (§2)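 Short-term cultures derived from about 10mg of adult GBM biopsy tissue, used at passages 10 to 14. Grown in Hams F10 with 10% foetal calf serum at 37 °C without CO₂. Seeded at 3000 cells per well, then grown 48 h to exponential phase. Treated 72 h with serial dilutions from DMSO stocks. SRB read-out at 560nm. EC50 from a variable-slope sigmoidal dose-response fit.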

[2] = Antiproliferative activity against human IN1760 cells after 72 hrs by sulforhodamine B assay; format: functional, cell-based; settings: IN1760, 72 h; summary of the method: as §2
U-87 MG = assay: Antiproliferative activity against human U87MG cells after 72 hrs by sulforhodamine B assay; format: functional, cell-based, U-87MG ATCC; summary of the method: as §1
[3] = Antiproliferative activity against human IN1472 cells after 72 hrs by sulforhodamine B assay; format: functional, cell-based; settings: IN1472, 72 h; summary of the method: as §2
[4] = Solubility of the compound in DMSO at >1250 uM; format: physicochemical

Compound | EC50 (U-251) | EC50 (U-87 MG) | solubility [4] | EC50 [1] | EC50 [2] | EC50 [3]
Oc1ccccc1-c1nc2ccccc2o1 | 2260 µM | 52 µM |  |  | > 2500 µM | 
Oc1ccccc1-c1nc2ccccc2[nH]1 | 23 µM |  |  | 25 µM | 36 µM | 
Oc1ccccc1OCc1ccccc1 | 304 µM |  |  | 193 µM | 371 µM | 
Oc1ccccc1-c1ccc2ccccc2c1 | 92 µM | 48 µM |  | 104 µM | > 1000 µM | 
CCCCCCC(=O)Oc1ccccc1-c1cc2ccccc2[nH]1 | 38 µM |  |  | 29 µM |  | 
O=C(Oc1ccccc1-c1cc2ccccc2[nH]1)c1ccccc1 | 39 µM |  |  | 38 µM |  | 
Oc1ccc(-c2ccccc2)cc1 | 102 µM |  |  | 85 µM | 81 µM | 
Oc1ccccc1-c1cc2ccccc2[nH]1 [2-(2'-HYDROXYPHENYL)-1H-INDOLE] | 130 µM | 126 µM |  | 99 µM | 185 µM | > 0.625 mM
c1ccc(-c2cc3ccccc3[nH]2)cc1 [2-PHENYL-1H-INDOLE] | > 625 µM | > 625 µM |  | > 625 µM | > 625 µM | > 0.625 mM
Oc1ccccc1-c1ccccc1 [2-PHENYLPHENOL] | 372 µM |  |  | 361 µM | 236 µM | 
CC(=O)Oc1ccccc1C(=O)O [ASPIRIN] | 1340 µM | 723 µM |  | 787 µM | > 4000 µM | 1.41 mM
Oc1ccc(O)cc1 [HYDROQUINONE] | 57 µM |  |  |  |  | 
O=[N+]([O-])c1ccccc1O [NITROPHENOLATE] | 1250 µM | 888 µM |  | 890 µM | > 4000 µM | 
Cc1ccccc1O [ORTHOCRESOL] | 1560 µM | 664 µM |  | 744 µM | > 4000 µM | 1.44 mM
Oc1ccccc1 [PHENOL] | 1230 µM | 834 µM |  | 747 µM | > 4000 µM | 1.73 mM

Now from value to compound, other results behind:

EC50 (U-251) | EC50 (U-87 MG) | solubility [4] | Compound | EC50 [1] | EC50 [2] | EC50 [3]
17 µM |  |  | Cc1c(O)ccc(O)c1C |  |  | 
916 µM |  |  | O=C1c2ccccc2C(=O)N1c1ccccc1O | 744 µM | 1080 µM | 
21 µM |  |  | Cc1ccc(O)c(-c2cc3ccccc3[nH]2)c1 | 29 µM | 32 µM | 
> 1250 µM | > 1250 µM | Insoluble | Oc1ccccc1-c1nc2ccccc2s1 | > 1250 µM | > 1250 µM | > 1.25 mM
95 µM |  |  | Oc1ccccc1-c1c[nH]c2ccccc12 | 120 µM | 231 µM | 
31 µM |  |  | CC(=O)Oc1ccccc1-c1cc2ccccc2[nH]1 | 80 µM |  | 
328 µM | 257 µM |  | Nc1ccccc1-c1cc2ccccc2[nH]1 | 153 µM |  | 0.155 mM
 | > 625 µM |  | COc1ccccc1-c1cc2ccccc2[nH]1 [2-(2'-METHOXYPHENYL)-1H-INDOLE] |  |  | 
1140 µM | 492 µM |  | COc1ccccc1O [GUAIACOL] | 813 µM | > 4000 µM | 2.02 mM
> 625 µM | > 625 µM |  | c1ccc2[nH]ccc2c1 [INDOLE] | > 625 µM | > 625 µM | > 0.625 mM
1200 µM | 760 µM |  | NC(=O)c1ccccc1O [SALICYLAMIDE] | 793 µM | > 4000 µM | 1.39 mM
